Data from ChEMBL document CHEMBL4354819, “Discovery of Novel Small Molecule Dual Inhibitors Targeting Toll-Like Receptors 7 and 8” (J Med Chem, 2019).

Key:
[1] = target: T1, Toll-like receptor 8 (Homo sapiens) (UniProt Q9NR97); assay: Inhibition of human TLR8 expressed in HEK293 cells assessed as reduction in R848-induced NFkappaB production at 1.5 to 5 uM incubated for 16 hrs by quanti-blue SEAP assay; format: cell-based
T1 sequence (whole entry): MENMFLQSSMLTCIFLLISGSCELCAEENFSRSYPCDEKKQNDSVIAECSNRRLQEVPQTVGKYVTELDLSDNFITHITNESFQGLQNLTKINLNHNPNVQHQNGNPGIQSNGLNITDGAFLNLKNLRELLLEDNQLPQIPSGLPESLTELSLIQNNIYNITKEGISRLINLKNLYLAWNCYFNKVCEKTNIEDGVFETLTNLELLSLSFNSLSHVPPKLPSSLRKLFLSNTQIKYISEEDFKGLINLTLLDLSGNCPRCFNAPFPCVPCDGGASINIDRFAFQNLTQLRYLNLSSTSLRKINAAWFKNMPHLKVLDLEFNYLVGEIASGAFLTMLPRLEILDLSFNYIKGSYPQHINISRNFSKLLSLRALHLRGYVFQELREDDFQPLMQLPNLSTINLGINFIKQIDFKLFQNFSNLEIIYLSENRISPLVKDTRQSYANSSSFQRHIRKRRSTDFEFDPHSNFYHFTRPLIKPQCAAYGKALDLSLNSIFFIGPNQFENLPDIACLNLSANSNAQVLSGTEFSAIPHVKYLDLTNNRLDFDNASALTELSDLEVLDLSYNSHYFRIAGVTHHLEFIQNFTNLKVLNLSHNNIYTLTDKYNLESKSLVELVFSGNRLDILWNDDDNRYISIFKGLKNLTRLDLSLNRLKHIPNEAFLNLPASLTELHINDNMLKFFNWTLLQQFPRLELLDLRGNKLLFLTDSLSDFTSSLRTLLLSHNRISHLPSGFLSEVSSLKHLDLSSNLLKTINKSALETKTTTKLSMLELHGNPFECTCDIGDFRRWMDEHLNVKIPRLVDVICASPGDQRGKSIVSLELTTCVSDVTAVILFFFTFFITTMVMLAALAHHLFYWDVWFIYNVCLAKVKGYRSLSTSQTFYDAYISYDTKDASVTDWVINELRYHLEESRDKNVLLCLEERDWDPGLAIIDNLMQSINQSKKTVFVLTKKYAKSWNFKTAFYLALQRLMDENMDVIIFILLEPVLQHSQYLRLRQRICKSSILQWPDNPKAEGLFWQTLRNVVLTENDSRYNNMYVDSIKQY
Summary of the method: (§1)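 Selectivity panel in stably transfected HEK 293-Blue cells, each overexpressing one human TLR with an inducible SEAP reporter. Agonists: Pam3CSK4 (TLR1/2), Pam2CSK4 (TLR2/6), poly(I:C) (TLR3), LPS (TLR4), R848 (TLR7/8), ODN 2006 (TLR9). Cells were exposed to compound for 16 h. Activity = (raw − untreated)/(ligand + solvent − untreated), with ligand + solvent set as 100%.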

[2] = target: T2, Toll-like receptor 7 (Homo sapiens) (UniProt Q9NYK1); assay: Inhibition of human TLR7 expressed in HEK293 cells assessed as reduction in resiquimod-induced NFkappaB production at 1.5 to 5 uM incubated for 16 hrs by quanti-blue SEAP assay; format: cell-based; summary of the method: as §1
T2 sequence (whole entry): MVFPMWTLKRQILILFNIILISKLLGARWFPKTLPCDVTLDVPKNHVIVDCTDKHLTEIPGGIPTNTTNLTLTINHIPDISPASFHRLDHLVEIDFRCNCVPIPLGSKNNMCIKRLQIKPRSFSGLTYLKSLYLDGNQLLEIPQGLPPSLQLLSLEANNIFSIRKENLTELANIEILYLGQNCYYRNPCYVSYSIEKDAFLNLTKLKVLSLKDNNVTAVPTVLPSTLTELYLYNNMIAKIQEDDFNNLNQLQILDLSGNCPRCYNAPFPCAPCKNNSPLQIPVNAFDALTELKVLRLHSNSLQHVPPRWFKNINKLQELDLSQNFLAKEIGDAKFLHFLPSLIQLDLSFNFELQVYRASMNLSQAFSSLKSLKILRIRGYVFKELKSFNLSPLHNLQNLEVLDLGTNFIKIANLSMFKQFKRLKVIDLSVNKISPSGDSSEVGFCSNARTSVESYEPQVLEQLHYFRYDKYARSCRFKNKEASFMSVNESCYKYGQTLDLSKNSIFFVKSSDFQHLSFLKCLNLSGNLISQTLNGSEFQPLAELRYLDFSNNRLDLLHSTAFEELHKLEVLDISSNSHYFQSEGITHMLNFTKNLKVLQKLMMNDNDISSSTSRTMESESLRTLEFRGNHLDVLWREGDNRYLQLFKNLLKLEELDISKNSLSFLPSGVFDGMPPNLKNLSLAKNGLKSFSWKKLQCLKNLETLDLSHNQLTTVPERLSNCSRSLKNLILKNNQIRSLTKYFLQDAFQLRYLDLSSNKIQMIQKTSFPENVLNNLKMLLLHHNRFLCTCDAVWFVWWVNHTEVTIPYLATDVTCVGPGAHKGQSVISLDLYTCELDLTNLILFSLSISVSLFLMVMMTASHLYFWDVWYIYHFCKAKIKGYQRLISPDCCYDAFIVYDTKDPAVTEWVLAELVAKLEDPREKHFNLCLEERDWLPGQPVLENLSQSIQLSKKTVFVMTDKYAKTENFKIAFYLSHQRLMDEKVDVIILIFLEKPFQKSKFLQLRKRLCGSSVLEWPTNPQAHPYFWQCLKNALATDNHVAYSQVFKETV

[3] = target: Toll-like receptor 8 (Homo sapiens) (UniProt Q9NR97); assay: Inhibition of human TLR8 expressed in HEK293 cells assessed as reduction in resiquimod-induced NFkappaB production at 1.5 to 5 uM incubated for 16 hrs by quanti-blue SEAP assay
[4] = target: Toll-like receptor 7 (Homo sapiens) (UniProt Q9NYK1); assay: Inhibition of human TLR7 expressed in HEK293 cells assessed as reduction in R848-induced NFkappaB production incubated for 16 hrs by quanti-blue SEAP assay; details: concentration not given here
Toll-like receptor 7 = target: T3, Toll-like receptor 7 (Homo sapiens, UniProt Q9NYK1); assay: Inhibition of human TLR7 expressed in HEK293 cells assessed as reduction in R848-induced NFkappaB production incubated for 16 hrs by quanti-blue SEAP assay; format: cell-based
T3 sequence (Q9NYK1 whole entry): T2 sequence (whole entry)
Summary of the method: (§2)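 HEK 293-Blue cells stably expressing hTLR7 or hTLR8 with an inducible SEAP reporter were incubated 16 h with compound under 1 µg/mL R848 stimulation. SEAP was read at 620 nm. Data were normalized to the R848 control, and IC50 was taken from concentration-response curves. […] Mean ± s.d., n = 3 independent experiments.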

Toll-like receptor 8 = target: T4, Toll-like receptor 8 (Homo sapiens, UniProt Q9NR97); assay: Inhibition of human TLR8 expressed in HEK293 cells assessed as reduction in R848-induced NFkappaB production incubated for 16 hrs by quanti-blue SEAP assay; format: cell-based; summary of the method: as §2
T4 sequence (Q9NR97 whole entry): T1 sequence (whole entry)

[5] = target: T1, Toll-like receptor 8 (Homo sapiens); assay: Inhibition of human TLR8 expressed in HEK293 cells assessed as reduction in R848-induced NFkappaB production at 50 uM incubated for 16 hrs by quanti-blue SEAP assay relative to control; format: cell-based; summary of the method: as §2
[6] = target: T2, Toll-like receptor 7 (Homo sapiens); assay: Inhibition of human TLR7 expressed in HEK293 cells assessed as reduction in R848-induced NFkappaB production at 50 uM incubated for 16 hrs by quanti-blue SEAP assay relative to control; format: cell-based; summary of the method: as §2

O=C(Nc1ccc(Oc2cc(C(F)(F)F)cc(C(F)(F)F)c2)cc1)C1CCCCC1
inhibition [1]: 0%
inhibition [2]: 0%

CN(C(=O)c1c(F)cccc1Cl)c1ccc(Oc2cc(C(F)(F)F)cc(C(F)(F)F)c2)cc1
IC50 [3]: 2.9 µM
inhibition [4]: 0%

Nc1ccc(C(=O)Nc2ccc(Oc3cc(C(F)(F)F)cc(C(F)(F)F)c3)cc2)c(F)c1
IC50 (Toll-like receptor 7): > 50 µM
IC50 (Toll-like receptor 8): > 50 µM

O=C(Nc1ccc(Oc2cc(I)cc(C(F)(F)F)c2)cc1)c1c(F)cccc1Cl
IC50 (Toll-like receptor 8): > 5 µM

O=C(Nc1ccc(Oc2cc(C(F)(F)F)cc(C(F)(F)F)c2)cc1)c1ccccc1F
IC50 (Toll-like receptor 7): > 50 µM
IC50 (Toll-like receptor 8): 3 µM

O=C(Nc1ccc(Oc2cc(C(F)(F)F)cc(C(F)(F)F)c2)cc1)c1ccc2nc[nH]c2c1
IC50 (Toll-like receptor 7): > 50 µM
inhibition [5]: 20 to 30%

N#Cc1c(Cl)cccc1Oc1ccc(-c2ncco2)cc1
inhibition [1]: 0%

O=C(Nc1ccc(Oc2cc(C(F)(F)F)cc(C(F)(F)F)c2)cc1)c1ccc2[nH]ccc2c1
IC50 (Toll-like receptor 7): > 50 µM
inhibition [5]: 20 to 30%

Nc1cccc(F)c1C(=O)Nc1ccc(Oc2cc(C(F)(F)F)cc(C(F)(F)F)c2)cc1
inhibition [6]: 20 to 30%
inhibition [5]: 20 to 30%

O=C(Nc1cc(C(F)(F)F)cc(C(F)(F)F)c1)c1c(F)cccc1Cl
IC50 [3]: 1.4 µM
inhibition [4]: 0%

O=C(Nc1ccc(Oc2cc(Br)cc(C(F)(F)F)c2)cc1)c1c(F)cccc1Cl
IC50 (Toll-like receptor 8): 2.32 µM

O=C(Nc1ccc(Oc2cc(C(F)(F)F)cc(C(F)(F)F)c2)cc1)c1ccc(O)cc1F
IC50 (Toll-like receptor 8): > 50 µM
inhibition [2]: 0%

O=C(Nc1ccc(Oc2cc(C(F)(F)F)cc(C(F)(F)F)c2)cc1O)c1c(F)cccc1Cl
IC50 (Toll-like receptor 8): 4.02 µM
inhibition [2]: 0%

O=C(Nc1ccc(Oc2cc(C(F)(F)F)cc(C(F)(F)F)c2)cc1)c1ncccc1F
IC50 (Toll-like receptor 7): > 50 µM
inhibition [1]: 0%

O=C(Nc1ccc(Oc2cc(C(F)(F)F)cc(C(F)(F)F)c2)cc1)c1cc(I)ccc1F
inhibition [5]: 20 to 30%
inhibition [2]: 0%

O=S(=O)(Nc1ccc(Oc2cc(C(F)(F)F)cc(C(F)(F)F)c2)cc1)c1ccccc1F
inhibition [1]: 0%
inhibition [2]: 0%

O=C(Nc1ccc(Oc2cc(C(F)(F)F)cc(C(F)(F)F)c2)cc1)c1sccc1Cl
IC50 (Toll-like receptor 8): 3.2 µM
inhibition [2]: 0%

O=C(Nc1ccc(Oc2cc(C(F)(F)F)cc(C(F)(F)F)c2)cc1O)c1c(F)cccc1I
IC50 (Toll-like receptor 7): 4.73 µM
IC50 (Toll-like receptor 8): 2.63 µM

N#Cc1c(Cl)cccc1COc1ccc(-c2nnco2)cc1
IC50 (Toll-like receptor 8): 2.52 µM

O=C(Nc1ccc(Oc2cc(F)cc(C(F)(F)F)c2)cc1)c1c(F)cccc1Cl
IC50 (Toll-like receptor 8): 1.59 µM

O=C(Nc1ccc(Oc2cc(C(F)(F)F)cc(C(F)(F)F)c2)cc1)c1c(F)cccc1C(F)(F)F
inhibition [6]: 20 to 30%
inhibition [5]: 20 to 30%

O=C(Nc1ccc(Oc2cccc(C(F)(F)F)c2)cc1)c1c(F)cccc1Cl
IC50 (Toll-like receptor 7): 2.65 µM
IC50 (Toll-like receptor 8): 2.41 µM

O=C(Nc1ccc(Oc2cc(C(F)(F)F)cc(C(F)(F)F)c2)cc1)c1c(F)cccc1Br
IC50 (Toll-like receptor 7): 1 µM
IC50 (Toll-like receptor 8): 6 µM

O=C(Nc1ccc(Oc2cc(C(F)(F)F)cc(C(F)(F)F)c2)cc1)c1c(F)cccc1OC(F)(F)F
IC50 (Toll-like receptor 7): > 50 µM
IC50 (Toll-like receptor 8): > 50 µM

Fc1cccc(I)c1-c1nc2cc(Oc3cc(C(F)(F)F)cc(C(F)(F)F)c3)ccc2[nH]1
inhibition [1]: 0%
inhibition [2]: 0%

Cc1nnc(-c2ccc(C(=O)Oc3cccc(Cl)c3C#N)cc2)o1
inhibition [1]: 0%

O=C(Nc1cccc(Oc2cc(C(F)(F)F)cc(C(F)(F)F)c2)c1)c1c(F)cccc1Cl
inhibition [2]: 0%

Nc1c(Cl)cccc1Oc1ccc(-c2nnco2)cc1
IC50 (Toll-like receptor 8): 5.29 µM

O=C(Nc1ccc(Oc2cc(C(F)(F)F)cc(C(F)(F)F)c2)cc1)c1ccco1
inhibition [1]: 0%
inhibition [2]: 0%

Fc1cccc(Cl)c1CNc1ccc(Oc2cc(C(F)(F)F)cc(C(F)(F)F)c2)cc1
IC50 (Toll-like receptor 7): > 50 µM
IC50 (Toll-like receptor 8): > 50 µM

O=C(Nc1ccc(Oc2cc(C(F)(F)F)cc(C(F)(F)F)c2)cc1)c1c(F)cccc1F
inhibition [1]: 0%

N#Cc1c(Br)cccc1Oc1ccc(-c2nnco2)cc1
IC50 (Toll-like receptor 8): 0.88 µM

O=[N+]([O-])c1c(Cl)cccc1Oc1ccc(-c2nnco2)cc1
IC50 (Toll-like receptor 8): 0.77 µM

O=S(=O)(Nc1ccc(Oc2cc(C(F)(F)F)cc(C(F)(F)F)c2)cc1)c1c(F)cccc1Cl
inhibition [1]: 0%
inhibition [2]: 0%

O=C(Nc1ccc(Oc2cc(C(F)(F)F)cc(C(F)(F)F)c2)cc1)c1c(F)c(F)c(F)c(F)c1F
inhibition [1]: 0%
inhibition [2]: 0%

O=C(Nc1ccc(Oc2cc(C(F)(F)F)cc(C(F)(F)F)c2)cc1)c1cc(Cl)ccc1F
IC50 (Toll-like receptor 8): 1.11 µM
inhibition [6]: 20 to 30%

c1ccc(Oc2ccc(-c3nnco3)cc2)cc1
IC50 (Toll-like receptor 8): 7.26 µM

O=C(Nc1ccc(Oc2cc(C(F)(F)F)cc(C(F)(F)F)c2)cc1)c1c(O)cccc1F
inhibition [6]: 20 to 30%
inhibition [5]: 20 to 30%

O=C(Nc1c(F)cccc1Cl)c1ccc(Oc2cc(C(F)(F)F)cc(C(F)(F)F)c2)cc1
IC50 [3]: 7.1 µM
inhibition [4]: 0%

O=C(Nc1ccc(Oc2cc(Cl)cc(C(F)(F)F)c2)cc1)c1c(F)cccc1Cl
IC50 (Toll-like receptor 8): 2.04 µM

O=C(Nc1ccc(Oc2cc(C(F)(F)F)cc(C(F)(F)F)c2)cc1)c1ccc(I)cc1F
IC50 (Toll-like receptor 7): > 50 µM
IC50 (Toll-like receptor 8): > 50 µM

O=C(Nc1ccc(Oc2cc(O)cc(C(F)(F)F)c2)cc1)c1c(F)cccc1Cl
inhibition [1]: 0%
inhibition [2]: 0%

C#Cc1cccc(F)c1C(=O)Nc1ccc(Oc2cc(C(F)(F)F)cc(C(F)(F)F)c2)cc1
inhibition [1]: 0%
inhibition [2]: 0%
